# Assay outcomes as filed in PubChem BioAssay.
# Compounds with a hit are over-represented: about 4.1% of the library has one in this group of screens.
# Cl transport mod = KCC2 cotransporter modulators, thallium flux, primary screen, cell-based, HEK293 KCC2, FluoZin-2 fluorescence, MLSMR | KCC2 cells, thallium flux FluoZin-2 fluorescence | B-score of Tl+ flux slope (higher = more flux/activation; lower = inhibition) at 10 µM | hit rate 2.2% among 190,000;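 active = thallium flux slope and its plate-corrected score both differing from the plate sample mean at a set confidence after two filtering rounds, in either direction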;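 also: slope of fluorescence scaled to starting intensity during 10 to 20 s after thallium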
# hERG protect = hERG rescue from dofetilide block, primary screen, cell-based, CHO-hERG, FluxOR thallium flux, dofetilide IC70 | Voltage-gated inwardly rectifying potassium channel KCNH2 (Homo sapiens), Q12809 | dofetilide IC70 present | activation (rescue from dofetilide block), less the hit threshold, % at 10 µM | hit rate 0.51% among 310,000 | AID 1511, 2009;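 active = activation above the mean of controls blocked by dofetilide plus 5 SD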;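 also: thallium influx through hERG after potassium depolarization seen as dye fluorescence rise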
# KCNK9 block = KCNK9 potassium channel inhibitors, primary screen, HEK293 cells, thallium flux; Potassium channel subfamily K member 9 (Homo sapiens), Q9NPC2; FluxOR thallium flux fluorescence; stronger effect = lower value; B-score at 10 µM; hit rate 1.2% among 310,000; AID 488922, 2010;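 active = ratio B-score over 3 SD below the library mean, with starting fluorescence within 5 SD of its mean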;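 also: negative B-score means less thallium flux so channel inhibition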
# Target sequence (Q9NPC2 whole entry, looked up): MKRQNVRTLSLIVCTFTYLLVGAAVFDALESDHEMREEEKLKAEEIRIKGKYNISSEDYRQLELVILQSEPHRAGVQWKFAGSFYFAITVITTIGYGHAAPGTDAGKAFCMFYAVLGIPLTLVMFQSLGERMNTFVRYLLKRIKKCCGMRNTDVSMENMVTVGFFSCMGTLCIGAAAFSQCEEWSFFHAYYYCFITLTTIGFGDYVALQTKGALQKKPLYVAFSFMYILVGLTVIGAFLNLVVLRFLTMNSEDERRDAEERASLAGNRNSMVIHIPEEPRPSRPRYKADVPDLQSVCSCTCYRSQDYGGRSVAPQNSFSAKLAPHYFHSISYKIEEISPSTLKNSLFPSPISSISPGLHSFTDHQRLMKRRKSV
# KCNK3 inh = human KCNK3 channel inhibitors, primary screen, CHO cells, FluxOR thallium flux, B-score. Potassium channel subfamily K member 3 (Homo sapiens), O14649. FluxOR fluorescence; stronger effect = lower value. B-score at 10 µM. hit rate 0.84% among 340,000;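 active = B-score under library mean minus 4 SD, starting fluorescence ratio at most library mean plus 5 SD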;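 also: more negative B-score means stronger inhibition of thallium flux through KCNK3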
# Target sequence (O14649 whole entry, looked up): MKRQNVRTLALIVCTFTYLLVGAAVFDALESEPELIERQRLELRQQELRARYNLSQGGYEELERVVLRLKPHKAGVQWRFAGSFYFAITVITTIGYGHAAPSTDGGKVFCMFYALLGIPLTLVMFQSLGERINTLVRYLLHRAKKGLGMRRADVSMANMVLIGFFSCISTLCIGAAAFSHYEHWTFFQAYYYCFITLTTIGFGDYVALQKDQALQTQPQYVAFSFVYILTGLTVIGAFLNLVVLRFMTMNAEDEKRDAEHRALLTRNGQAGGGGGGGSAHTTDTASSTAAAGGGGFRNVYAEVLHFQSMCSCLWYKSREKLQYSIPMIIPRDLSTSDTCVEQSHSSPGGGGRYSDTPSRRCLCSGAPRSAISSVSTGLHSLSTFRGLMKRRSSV
# KCNQ1 inh = inhibitors of human KCNQ1 channel, primary screen, cell-based, thallium flux, high-throughput; B-score at 10 µM; Potassium voltage-gated channel subfamily KQT member 1 (Homo sapiens), P51787; hit rate 1.3% among 310,000; CHO-K1 KCNQ1, FluxOR thallium flux fluorescence; stronger effect = higher value;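 active = compounds whose thallium flux B-score, printed positive for inhibition, exceeds three library SD while starting fluorescence stays within three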;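 also: channel opened by potassium depolarization with thallium stimulus after 20 min compound exposure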
# KCNQ1 act = potentiators or activators of KCNQ1 channel, primary screen, cell-based, thallium flux, high-throughput; hit rate 0.35% among 310,000; CHO-K1 KCNQ1, thallium flux FluxOR fluorescence; stronger effect = higher value; B-score at 10 µM; Potassium voltage-gated channel subfamily KQT member 1 (Homo sapiens), P51787;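 active = fluorescence ratio B-score, a plate-corrected score, at least three library SD, with initial intensity B-score within 5 SD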
#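 System: CHO-K1 cells stably expressing KCNQ1 / Medium: assay buffer for compound exposure, DMSO matched across wells / Reagent: thallium- and potassium-containing depolarizing buffer / Compound: one concentration, matched DMSO / Incubation: 20 min compound pretreatment at room temperature / Measured by: kinetic FluxOR fluorescence, 10 s baseline plus 110 s post-stimulus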
# KCC2 sec1 = KCC2 modulators in sodium-free buffer, confirmation, cell-based, HEK293 KCC2, thallium flux, secondary assay; hit rate 15% among 3,700; shares compounds with Cl transport mod; normalised thallium flux (F/F0 slope) at 10 µM; FluoZin2 fluorescence; stronger effect = higher value; AID 1713, 2009;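 active = thallium flux slope above the same plate's solvent-only control mean plus 3 SD; inconclusive = the two replicate wells disagree; inactive = no significant difference from solvent-only control wells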
# KCC2 bumet counter = thallium flux persisting under bumetanide in KCC2 cells, confirmation, counter-screen for KCC2 modulator project, cell-based, HEK293 KCC2, FluoZin2, secondary assay 3. normalized thallium flux at 10 µM. hit rate 49% among 3,700. HEK293-KCC2 + bumetanide/ouabain; stronger effect = higher value. shares compounds with Cl transport mod. AID 1714, 2009;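 active = thallium entry rate above the same plate's blocked-transporter control wells by more than 3 SD; inconclusive = the two repeat wells disagree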;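 also: raw slope of fluorescence over initial fluorescence between 10 and 20 s after thallium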
# KCC2 sec2 = KCC2 modulators without ouabain present, confirmation, cell-based, HEK293 KCC2, thallium flux, FluoZin2, secondary assay 2; shares compounds with Cl transport mod; thallium flux FluoZin2 fluorescence; actives lie on both sides; F/F0 rise rate, 10–20 s post-thallium; normalized thallium flux at 10 µM; hit rate 23% among 3,700; AID 1715, 2009;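 active = thallium flux slope more than 3 SD above or below the plate's solvent-only control mean, mostly below; inconclusive = the two repeat wells disagreed; inactive = no significant shift from solvent-only controls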
# HEK counter1 = thallium flux modulation in parental HEK cells, confirmation, counter-screen for KCC2 modulator project, cell-based, counterscreen 1; hit rate 46% among 3,700; HEK293 parental cells, thallium flux FluoZin2, ouabain; baseline-ratio fluorescence slope, 10–20 s after thallium; thallium flux rate (normalised fluorescence) at 10 µM; shares compounds with Cl transport mod;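 active = thallium flux rate significantly above the same plate's solvent-only control wells, beyond their mean plus 3 SD; inconclusive = the two replicate wells gave conflicting results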
# KCC2 retest ouab = KCC2 inhibitors and activators, ouabain retest, confirmation, HEK-KCC2 cells. AID 1717, 2009. shares compounds with Cl transport mod. HEK293-KCC2, thallium flux FluoZin2 fluorescence; bidirectional: low = inhibitor, high = activator. hit rate 48% among 3,700. raw Tl+ flux slope (below DMSO = inhibition, above = activation) at 10 µM;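 active = thallium flux slope beyond 3 SD from same-plate DMSO control mean in most replicates, usually higher, sometimes lower; inconclusive = repeat tests gave conflicting results; inactive = no significant difference from controls in most replicates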;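 also: slope of initial-normalized fluorescence between seconds 10 and 20 after thallium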
# HEK293 Tl flux2 = native HEK Tl+ uptake effects, second counter-screen – HEK cells, counterscreen 2, counter-screen for KCC2 modulator project, confirmation | HEK293 parental, thallium flux FluoZin-2 fluorescence slope | hit rate 33% among 3,700 | shares compounds with Cl transport mod | AID 1718, 2009 | thallium flux slope at 10 µM;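 active = thallium flux slope above the same plate's solvent-control mean plus 3 SD in both duplicate wells; inconclusive = duplicate wells that disagreed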;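 also: run without ouabain in cells lacking the KCC2 cotransporter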
# Numbers stand for hits; . = inactive; ? = inconclusive; / = no result given.
SMILES,Cl transport mod,hERG protect,KCNK9 block,KCNK3 inh,KCNQ1 inh,KCNQ1 act,KCC2 sec1,KCC2 bumet counter,KCC2 sec2,HEK counter1,KCC2 retest ouab,HEK293 Tl flux2
COc1ccc(NC(=O)CSc2nnc(CNc3ccc(F)cc3)o2)c(OC)c1,-4.1,.,.,.,.,.,.,.,.,.,?,.
COc1ccc(S(=O)(=O)N(CCC(=O)O)Cc2ccccc2)cc1,-3.7,.,.,.,.,.,.,.,0.022,.,0.015,.
Cc1cc(=O)[nH]c(SCC(=O)Nc2nnc(SCc3ccccc3)s2)n1,-4.8,.,.,.,.,.,.,.,0.025,0.0048,0.015,0.0083
NC(=O)CSc1nc(N)c2c3c(sc2n1)CCCCC3,.,.,.,.,.,.,/,/,/,/,/,/
CC(C)CC(NC(=O)C(CC(C)C)NC(=O)C(Cc1ccc(OCc2ccccc2)cc1)NC(=O)OC(C)(C)C)C(N)=O (stereo not drawn),.,.,.,.,.,.,/,/,/,/,/,/
CCOC(=O)c1c(NC(=O)c2c(-c3ccccc3)noc2C)sc(C)c1-c1ccccc1,.,.,.,.,.,.,/,/,/,/,/,/
Cn1c2ccccc2c2c(C(=O)NCc3ccco3)cn(C3CCCCC3)c(=O)c21,/,.,.,.,.,.,/,/,/,/,/,/
C=CCNC(=O)C1CCN(c2c([N+](=O)[O-])cc(C(F)(F)F)cc2[N+](=O)[O-])CC1,/,.,.,.,.,.,.,.,.,.,.,?
O=C(NCc1cccs1)c1nc2c(nnn2Cc2ccc(F)cc2)c(=O)[nH]1,-2.3,.,.,.,.,.,.,?,0.023,.,?,.
Cc1ccc(C)c(C(=O)COC(=O)c2cc([N+](=O)[O-])ccc2N2CCOCC2)c1,/,.,.,.,.,.,/,/,/,/,/,/
CCn1c(=NC(=O)CSC(C)=O)sc2ccccc21,.,.,.,.,.,.,/,/,/,/,/,/
COc1ccc(NC(=O)NCCN2C(=O)C3C4C=CC(C4)C3C2=O)cc1 (stereo not drawn),.,.,.,.,.,.,/,/,/,/,/,/
O=C1/C(=C/c2ccccc2O)SC(=S)N1Cc1cccnc1,10.1,.,.,.,.,.,.,0.0173,?,0.0245,0.0273,0.0231
CCOc1cc(N2CCOCC2)c(OCC)cc1NC(=O)Cc1cccc(OC)c1,.,.,.,.,.,.,/,/,/,/,/,/
CC(C)(C)c1cc(OS(C)(=O)=O)ccc1O,/,.,.,.,.,.,/,/,/,/,/,/
COc1ccc(C(=O)N2CCCC(c3ccccc3)C2)cc1 (stereo not drawn),-4.8,/,/,.,/,/,.,0.00726,0.0248,.,?,.
O=C(Nc1ccccc1C(=O)Nc1nnc(C(F)(F)F)s1)c1ccccc1,3.2,.,.,.,.,.,?,0.022,.,?,.,.
O=C(O)c1ccc(-c2nnc(-c3cccc(Br)c3)o2)cc1,/,.,.,.,.,.,/,/,/,/,/,/
COc1ccccc1/C=C(\NC(=O)c1ccc(OC)c(OC)c1)C(=O)Nc1ccc([N+](=O)[O-])cc1,.,.,.,.,.,.,/,/,/,/,/,/
COc1cccc2sc(NNC(=O)C3COc4ccccc4O3)nc12 (stereo not drawn),20,.,.,.,.,.,0.021,0.03,?,0.019,0.026,0.021
CCOC(=O)C1=NN(c2ccccc2)C2=NC(C)=C(C(=O)OC)C(c3cccs3)N12 (stereo not drawn),.,.,.,.,.,.,/,/,/,/,/,/
N#Cc1c2n(c3c(=O)n(Cc4ccc(Cl)cc4)cnc13)CCCCC2,/,.,.,.,.,.,.,.,0.0234,?,0.0137,.
CCN1C(c2ccc(F)cc2)=CS/C1=C(\C#N)c1nnc2n1-c1ccccc1SC2,-5.12,.,.,.,.,.,.,.,.,.,0.0155,.
O=C(c1ccco1)N1CCc2[nH]nc(-c3ccc(Cl)cc3)c2C1,/,.,.,.,.,.,/,/,/,/,/,/
CCOC(=O)c1ccc(NC(=O)CC2C(=O)N(c3ccc(F)cc3)C(=O)N2CCC(C)C)cc1 (stereo not drawn),-3.5,.,.,.,.,.,.,.,.,.,.,.
SMILES,Cl transport mod,hERG protect,KCNK9 block,KCNK3 inh,KCNQ1 inh,KCNQ1 act,KCC2 sec1,KCC2 bumet counter,KCC2 sec2,HEK counter1,KCC2 retest ouab,HEK293 Tl flux2
Brc1ccccc1-c1nnc(COc2cccc3cccnc23)o1,-3,.,.,.,.,.,.,.,.,.,0.038,.
N#Cc1c(NC(=O)CSc2nc(N)cc(=O)[nH]2)sc2c1CCCCCC2,/,.,.,.,.,.,.,.,0.0268,.,?,.
Cc1nc(CC(=O)Nc2nc(-c3ccccc3)cs2)cs1,-3.4,.,.,.,.,.,.,.,?,.,0.017,.
Nc1nc(SCc2ccccc2)c2ncn(Cc3ccccc3)c2n1,/,/,/,.,/,/,/,/,/,/,/,/
O=C(CNC(=S)NC(=O)c1ccc(F)cc1)c1ccccc1,.,.,.,.,.,.,/,/,/,/,/,/
OCC(O)C1OC(c2ccccc2)OC(CO)C1O (stereo not drawn),/,/,/,.,/,/,/,/,/,/,/,/
